Experimental data taken from ChEMBL document CHEMBL4619791, “3-Difluoroalkyl Quaternary Oxindoles Inhibit Macrophage Pyroptosis by Blocking Inflammasome Recruitment of Caspase-1” (ACS Med Chem Lett, 2020).
Calls of active or inactive are those of the source. The calls are words filed in the database; no cut-off is given here.

Tests used:
J774.A1 [1] = assay: Inhibition of caspase-1 recruitment to inflammasome in LPS-primed immortalized mouse […] cells assessed as nigericin-induced colocalization of caspase-1 and ASC at 5 uM by immunostaining based confocal microscopy; assay type: functional, cell-based
Outline: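 Caspase-1 and ASC colocalization: Pearson's correlation coefficient calculated in 20 to 25 randomly selected cells.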

BMDM [2] = assay: Inhibition of pyroptosis in LPS-primed C57BL/6 mouse primary BMDM assessed as effect on nigericin-induced cell morphological changes at 5 uM by propidium iodide staining based confocal microscopy; assay type: functional
Outline: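 Primary BMDM and J774A.1 cells treated with LPS and nigericin. Swelling, bubble formation and propidium iodide uptake visualized by epifluorescence microscopy.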

Mus musculus [3] = assay: Antiinflammatory activity against LPS-induced sepsis C57BL/6J mouse model assessed as increase in median survival time at 20 mg/kg, iv administered as single dose for 30 min prior to LPS challenge
Mus musculus [4] = assay: Antiinflammatory activity against LPS-induced sepsis C57BL/6J mouse model assessed as reduction in alveolar congestion at 20 mg/kg, iv administered as single dose for 1 hr prior to LPS challenge and measured after 48 hrs by hematoxylin-eosin staining based inverted microscopy analysis; assay type: functional, organism-based
J774.A1 [5] = assay: Inhibition of pyroptosis in LPS-primed immortalized mouse […] cells assessed as reduction in nigericin-induced IL-beta secretion by imaging analysis; assay type: functional
[6] = target: Nlrp3/Pycard (Mus musculus) (UniProt Q8R4B8+Q9EPB4); assay: Inhibition of NLRP3-ASC interaction in LPS-primed immortalized mouse […] cells at 5 uM by co-immunoprecipitation assay; assay type: cell-based; settings: J774.A1
Outline: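 Coimmunoprecipitation of endogenous ASC and NLRP3 in immortalized macrophages.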

BMDM [7] = assay: Inhibition of pyroptosis in LPS-primed C57BL/6 mouse primary BMDM assessed as reduction in nigericin-induced cell death by LDH assay; assay type: functional, cell-based
Outline: (§1)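 Primary murine macrophages primed with LPS and stimulated with nigericin across a dose range. IL-1β release, LDH release and Alamar blue measured. Means ± SE, ≥3 experimental replicates.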

[8] = Toxicity in zebrafish embryo; set-up: species or system Danio rerio; settings: in vivo
Outline: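 Zebrafish embryos exposed to compound. EC100 is the concentration at which all treated embryos show early lethality, embryonic defects or developmental delay.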

BMDM [9] = assay: Inhibition of pyroptosis cell death in LPS-primed C57BL/6 mouse primary BMDM assessed as reduction in nigericin-induced IL-1beta secretion; assay type: functional, cell-based; outline: as §1
THP-1 [10] = assay: Inhibition of pyroptosis in LPS-primed human THP1 assessed as reduction in nigericin-induced pyroptotic-pore formation by propidium iodide uptake assay; assay type: functional, cell-based
Outline: (§2)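 THP-1 cells induced to pyroptosis. Cell death read by LDH release and pore formation by PI uptake. Means ± SE, ≥3 experimental replicates.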

THP-1 [11] = assay: Inhibition of pyroptosis in LPS-primed human THP1 assessed as reduction in nigericin-induced cell death at 0.1 to 20 uM by LDH assay; assay type: functional, cell-based; outline: as §2
[12] = target: T1, Gasdermin-D (Homo sapiens) (UniProt P57764); assay: Inhibition of N-terminal GSDMD p30 fragment-mediated pyroptotic-cell death in doxycyclin-treated human HEK293T cells assessed as cell death at 5 uM by LDH assay; assay type: cell-based; settings: HEK-293T
T1 sequence (whole entry): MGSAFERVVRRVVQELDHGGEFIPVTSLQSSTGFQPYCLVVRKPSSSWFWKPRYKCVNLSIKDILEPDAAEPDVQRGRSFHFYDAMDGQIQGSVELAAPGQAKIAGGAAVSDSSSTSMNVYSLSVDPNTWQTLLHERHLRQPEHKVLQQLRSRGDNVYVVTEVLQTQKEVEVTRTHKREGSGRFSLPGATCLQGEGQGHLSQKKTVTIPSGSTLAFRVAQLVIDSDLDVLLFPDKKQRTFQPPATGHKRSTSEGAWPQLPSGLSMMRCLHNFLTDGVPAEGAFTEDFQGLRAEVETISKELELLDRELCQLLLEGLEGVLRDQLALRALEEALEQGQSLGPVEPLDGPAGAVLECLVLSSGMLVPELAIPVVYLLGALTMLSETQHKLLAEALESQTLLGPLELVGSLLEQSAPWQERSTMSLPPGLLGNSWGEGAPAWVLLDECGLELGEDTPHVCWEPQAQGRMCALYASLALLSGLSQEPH

Caspase-1 (Homo sapiens) = target: T2, Caspase-1 (Homo sapiens) (UniProt P29466); assay: Inhibition of pronase-mediated caspase-1 degradation in HEK293 cell lysate at 5 uM measured after 30 mins by DARTS based Western blot analysis; assay type: cell-free
T2 sequence (whole entry): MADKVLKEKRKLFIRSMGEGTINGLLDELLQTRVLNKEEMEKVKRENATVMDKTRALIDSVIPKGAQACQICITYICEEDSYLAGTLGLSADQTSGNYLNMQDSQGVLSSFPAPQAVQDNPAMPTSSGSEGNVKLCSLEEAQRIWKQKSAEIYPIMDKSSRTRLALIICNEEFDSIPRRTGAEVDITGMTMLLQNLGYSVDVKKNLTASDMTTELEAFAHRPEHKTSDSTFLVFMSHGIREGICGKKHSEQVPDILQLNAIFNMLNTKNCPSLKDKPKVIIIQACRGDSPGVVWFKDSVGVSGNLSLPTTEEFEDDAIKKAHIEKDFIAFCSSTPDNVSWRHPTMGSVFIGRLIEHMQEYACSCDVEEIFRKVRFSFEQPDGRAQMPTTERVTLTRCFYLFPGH
Outline: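 DARTS assay: cell lysates pretreated with compound, then digested with different Pronase concentrations. Caspase-1 stability read by immunoblot against a histone H3 control.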

BMDM [13] = assay: Inhibition of pyroptosis in LPS-primed C57BL/6 mouse primary BMDM assessed as reduction in nigericin-induced cell death by Alamar blue assay; assay type: functional, cell-based; outline: as §1
Caspase-1 (Mus musculus) = target: T3, Caspase-1 (Mus musculus) (UniProt P29452); assay: Inhibition of caspase-1 activity in LPS-primed immortalized mouse […] cells assessed as reduction in nigericin-induced Ac-YVAD-pNA cleavage using Ac-YVAD-pNA as substrate at 5 uM by FAM-FLICA reagent based confocal microscopy; assay type: cell-based; settings: J774.A1
T3 sequence (whole entry): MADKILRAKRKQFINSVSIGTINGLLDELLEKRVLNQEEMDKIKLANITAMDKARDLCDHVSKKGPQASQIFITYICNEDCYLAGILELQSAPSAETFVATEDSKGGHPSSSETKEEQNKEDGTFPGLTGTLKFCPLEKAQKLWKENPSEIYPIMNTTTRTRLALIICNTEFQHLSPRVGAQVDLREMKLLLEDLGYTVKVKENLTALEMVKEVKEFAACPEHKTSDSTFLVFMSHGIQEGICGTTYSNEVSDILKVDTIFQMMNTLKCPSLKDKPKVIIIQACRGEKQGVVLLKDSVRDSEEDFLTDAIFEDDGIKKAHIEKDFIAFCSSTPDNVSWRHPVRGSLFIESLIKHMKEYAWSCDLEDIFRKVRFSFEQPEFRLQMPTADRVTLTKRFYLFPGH
Outline: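 Nigericin-treated macrophages. Active caspase-1 was detected two ways: in J774A.1 cells stained with the FAM-FLICA probe plus Hoechst, imaged by confocal microscopy and FLICA intensity quantified in ≥20 cells per group; and with the Ac-YVAD-pNA substrate. Mean ± SEM, n ≥ 3.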

Nlrp3/Pycard (Mus musculus), sequence (Q8R4B8 whole entry, looked up): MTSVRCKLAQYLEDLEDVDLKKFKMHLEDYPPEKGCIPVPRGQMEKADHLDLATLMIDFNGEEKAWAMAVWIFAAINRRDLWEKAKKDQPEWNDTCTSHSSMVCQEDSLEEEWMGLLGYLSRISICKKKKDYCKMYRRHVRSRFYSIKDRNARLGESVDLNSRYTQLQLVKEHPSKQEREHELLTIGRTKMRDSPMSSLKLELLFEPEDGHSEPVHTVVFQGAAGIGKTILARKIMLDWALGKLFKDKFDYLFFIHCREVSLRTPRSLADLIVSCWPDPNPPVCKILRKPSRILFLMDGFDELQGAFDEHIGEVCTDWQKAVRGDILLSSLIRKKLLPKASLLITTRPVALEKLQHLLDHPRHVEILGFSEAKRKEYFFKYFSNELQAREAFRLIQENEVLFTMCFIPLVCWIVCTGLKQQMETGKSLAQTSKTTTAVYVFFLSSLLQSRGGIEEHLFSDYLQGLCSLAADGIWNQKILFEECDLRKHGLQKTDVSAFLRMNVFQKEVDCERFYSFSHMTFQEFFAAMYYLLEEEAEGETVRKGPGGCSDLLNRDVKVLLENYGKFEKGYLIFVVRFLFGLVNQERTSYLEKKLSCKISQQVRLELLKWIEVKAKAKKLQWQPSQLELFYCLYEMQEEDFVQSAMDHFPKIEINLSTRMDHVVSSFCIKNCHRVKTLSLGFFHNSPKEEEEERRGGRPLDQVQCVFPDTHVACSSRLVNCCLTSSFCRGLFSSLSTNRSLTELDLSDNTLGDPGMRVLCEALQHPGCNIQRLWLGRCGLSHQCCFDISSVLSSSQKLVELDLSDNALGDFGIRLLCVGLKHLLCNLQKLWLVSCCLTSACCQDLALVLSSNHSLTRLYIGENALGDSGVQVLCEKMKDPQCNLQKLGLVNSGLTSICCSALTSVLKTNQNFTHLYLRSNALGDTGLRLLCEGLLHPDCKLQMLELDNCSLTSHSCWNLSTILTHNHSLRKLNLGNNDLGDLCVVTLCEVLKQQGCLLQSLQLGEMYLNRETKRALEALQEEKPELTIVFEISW
Nlrp3/Pycard (Mus musculus), sequence (Q9EPB4 whole entry, looked up): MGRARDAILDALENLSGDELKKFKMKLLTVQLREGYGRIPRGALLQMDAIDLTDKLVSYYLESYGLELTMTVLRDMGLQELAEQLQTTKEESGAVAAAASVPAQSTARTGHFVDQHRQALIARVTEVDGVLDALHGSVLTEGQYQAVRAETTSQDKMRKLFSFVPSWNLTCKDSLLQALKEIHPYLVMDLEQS

CCOC(CN1C(=O)C(NC(=O)Nc2ccc(C)cc2)(C(F)(F)C(=O)Nc2ccc(C)cc2)c2ccccc21)OCC (stereo not given)
inhibition (J774.A1 [1]): Active | inhibition (BMDM [2]): Active | MST (Mus musculus [3]): 8 h | Activity (Mus musculus [4]): Active | Activity (J774.A1 [5]): 92.13 pg/mL | inhibition [6]: inactive | inhibition (BMDM [7]): Dose-dependent effect | EC100 [8]: > 50 µM | inhibition (BMDM [9]): Dose-dependent effect | inhibition (THP-1 [10]): Active | inhibition (THP-1 [11]): Active | inhibition [12]: inactive | inhibition (Caspase-1 (Homo sapiens)): Active | inhibition (BMDM [13]): Dose-dependent effect | inhibition (Caspase-1 (Mus musculus)): Active
